According to ChEMBL document CHEMBL1142748, “The tert-butyl dimethyl silyl group as an enhancer of drug cytotoxicity against human tumor cells” (Bioorg Med Chem Lett, 2005):
The source made the active and inactive calls. The rule behind the calls is not given here.

Key:
HL-60 [1] = assay: Concentration required for 50% reduction of cellular net growth of HL60 human leukemia cells; type: functional
Summary of the method: (§1)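 HL60 leukemia cells were grown in 96-well format following a modified NCI protocol. Compounds in DMSO were tested in duplicate at five 10-fold dilutions, and controls received equivalent DMSO. After 48 h exposure, cells were fixed with ice-cold 80% (w/v) TCA for 60 min at 4 °C, then stained by SRB and read at OD 490 nm. Percent growth came from start versus end OD, corrected for medium-only background. GI50 and TGI were read from dose–response curves as the mean of 2–4 experiments ± SD.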

MCF7S [2] = assay: Concentration required for 50% reduction of cellular net growth of MCF-7 human breast cancer cells; type: functional
Summary of the method: as §1, with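 “MCF7 breast cancer cells” for “HL60 leukemia cells”, “ice-cold 50%” for “ice-cold 80%”, “for medium” for “for medium-only”, “were taken” for “were read”, “from” for “from dose–response”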

MCF7S [3] = assay: Concentration required for 50% reduction of cellular net growth of MCF-7 human breast cancer cells; na=no activity; type: functional, cell-based
Summary of the method: as §1, with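 “MCF7 breast cancer cells” for “HL60 leukemia cells”, “ice-cold 50%” for “ice-cold 80%”, “for medium” for “for medium-only”, “were taken” for “were read”, “from” for “from dose–response”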

HL-60 [4] = assay: Concentration required for 50% reduction of cellular net growth of HL60 human leukemia cells; na=no activity; type: functional, cell-based; summary of the method: as §1
MCF7S [5] = assay: Concentration required for Total growth inhibition of MCF-7 human breast cancer cells; type: functional
Summary of the method: as §1, with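 “MCF7 breast cancer cells” for “HL60 leukemia cells”, “ice-cold 50%” for “ice-cold 80%”, “for medium” for “for medium-only”, “were taken” for “were read”, “from” for “from dose–response”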

HL-60 [6] = assay: Concentration required for Total growth inhibition of HL60 human leukemia cells; type: functional; summary of the method: as §1
MCF7S [7] = assay: Lethal concentration required for net loss in 50% of MCF-7 human breast cancer cells; type: functional; conditions: read-out: LC50 (the source's name)
Summary of the method: (§2)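 Modified NCI protocol with SRB read-out after 48 h drug exposure. Compounds were diluted from a DMSO stock at 400× the top final concentration, at five 10-fold dilutions in duplicate, with DMSO-matched controls. Cells were fixed with ice-cold TCA (80% w/v for HL60, 50% w/v for MCF7) for 60 min at 4 °C. OD was read at 490 nm and corrected for medium-only background. Percent growth came from OD at the start versus the end of exposure. LC50 is the concentration giving net loss of 50% of cells, from dose-response curves; values are means of 2–4 experiments.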

MCF7S [8] = assay: Concentration required for 50% reduction of cellular net growth of MCF-7 human breast cancer cells;na=no activity; type: functional, cell-based
Summary of the method: as §1, with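 “MCF7 breast cancer cells” for “HL60 leukemia cells”, “ice-cold 50%” for “ice-cold 80%”, “for medium” for “for medium-only”, “were taken” for “were read”, “from” for “from dose–response”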

HL-60 [9] = assay: Lethal concentration required for net loss in 50% of HL60 human leukemia cells; type: functional; conditions: read-out: LC50 (the source's name); summary of the method: as §2

GI50 (HL-60 [1])	GI50 (MCF7S [2])	GI50 (HL-60 [4])	Structure (SMILES)	TGI (MCF7S [5])	further results
46 µM	55 µM	–	CC(C)(C)[Si](C)(C)O[C@H]1CCCO[C@@H]1CCO	–	–
–	–	inactive	COC(=O)/C=C/C[C@H]1OCCC[C@@H]1OC(C)=O	–	GI50 (MCF7S [3]): inactive
–	32 µM	inactive	COC(=O)/C=C\[C@H]1OCCC[C@@H]1O[Si](C)(C)C(C)(C)C	82 µM	–
40 µM	21 µM	–	CC(C)(C)[Si](C)(C)O[C@H]1CCCO[C@@H]1CC=O	82 µM	–
–	–	inactive	CC(C)(C)[Si](C)(C)O[C@H]1CCCO[C@@H]1CC#N	–	–
31 µM	61 µM	–	CC(C)(C)[Si](C)(C)O[C@H]1CCCO[C@@H]1/C=C/CO	–	–
–	inactive	inactive	COC(=O)/C=C/C[C@H]1OCCC[C@@H]1OC(=O)c1ccccc1	–	–
–	–	inactive	COC(=O)/C=C/C[C@H]1OCCC[C@@H]1O	–	GI50 (MCF7S [8]): inactive
–	–	inactive	C=CCO[C@H]1CCCO[C@@H]1CC=O	–	–
–	–	inactive	OC/C=C/[C@H]1OCCC[C@@H]1O	–	GI50 (MCF7S [8]): inactive
–	86 µM	inactive	CC(C)(C)[Si](C)(C)OC/C=C/[C@H]1OCCC[C@@H]1O	–	–
22 µM	18 µM	–	COC(=O)/C=C/C[C@H]1OCCC[C@@H]1O[Si](C)(C)C(C)(C)C	48 µM	TGI (HL-60 [6]): 77 µM
27 µM	25 µM	–	CC(C)(C)[Si](C)(C)O[C@H]1CCCO[C@@H]1C/C=C/CO	83 µM	–

Structure (SMILES)	GI50 (HL-60 [1])	GI50 (MCF7S [2])	GI50 (HL-60 [4])	TGI (MCF7S [5])	further results
COC(=O)/C=C/[C@H]1OCCC[C@@H]1O[Si](C)(C)C(C)(C)C	22 µM	24 µM	–	80 µM	TGI (HL-60 [6]): 69 µM; CC50 (MCF7S [7]): 94 µM
CC(C)(C)[Si](C)(C)O[C@H]1CCCO[C@@H]1/C=C\CO	26 µM	6.4 µM	–	23 µM	TGI (HL-60 [6]): 64 µM; CC50 (MCF7S [7]): 63 µM; CC50 (HL-60 [9]): 88 µM
